# pEC50: −log10 of the molar value. The source made the active and inactive calls. The calls are words filed in the database; no cut-off is given here.
# Legend:
# dengue virus type 2 [1] = assay: Antiviral activity against at 1 MOI of Dengue virus 2 infected in hamster BHK21 cells assessed as viral titer after 48 hrs postinfection by plaque assay; type: functional, organism-based; settings: BHK-21, 1 M
# dengue virus type 2 [2] = assay: Antiviral activity against at 1 MOI of Dengue virus 2 infected in hamster BHK21 cells assessed as decrease in viral RNA synthesis at 3 uM after 24 hrs post-transfection by luciferase reporter gene assay; type: functional, organism-based; settings: BHK-21, 1 M
# In short: (§1)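 DENV-2 luciferase replicon RNA (10 μg) electroporated into 8 × 10^6 BHK-21 cells, then seeded at 3.2 × 10^5/well. Cells incubated immediately with 1 or 3 μM compound, with 0.9% DMSO (final) as control. Luciferase measured at 2–4 h (translation of input RNA) and at 24 and 35 h p.t. (RNA synthesis).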
# dengue virus type 2 [3] = assay: Antiviral activity against Dengue virus 2 TSVO1 infected in alpha/beta interferon and INFgamma receptor deficient AG129 mouse assessed as decrease in viral load treated 12 hrs postinfection measured after 3 days of infection […]; type: functional, organism-based
# dengue virus type 2 [4] = assay: Antiviral activity against at 1 MOI of Dengue virus 2 infected in hamster BHK21 cells assessed as decrease in viral RNA synthesis at 3 uM after 35 hrs post-transfection by luciferase reporter gene assay; type: functional, organism-based; settings: BHK-21, 1 M; in short: as §1
# dengue virus type 2 [5] = assay: Antiviral activity against at 0.3 MOI of Dengue virus 2 infected in hamster BHK21 cells assessed as reduction in viral titer at 6 uM after 48 hrs postinfection; type: functional, organism-based; settings: BHK-21, 0.3 M
# In short: (§2)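 BHK-21 cells infected with DENV-2 at MOI 0.3 and treated immediately with graded compound concentrations. Viral titers in culture fluid determined at 48 h p.i.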
# Blood [6] = assay: Drug uptake in rat blood assessed as di-derivatives of compound level at 25 mg/kg, po by […]; type: ADME, organism-based; design: dose 25 mg/kg, route oral; settings: in vivo
# In short: (§3)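 Male Han-Wistar rats given 14C-labeled compound (label at adenine C-2) as a single intravenous 5 mg/kg or oral 25 mg/kg dose. Plasma and blood pellets sampled over time; pellets first taken up in 2 volumes of pH 2.5 ammonium formate/0.1% formic acid. Extraction in ice-cold acetonitrile (3:1). Metabolites profiled by HPLC with off-line radioactivity detection and identified by MS.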
# dengue virus type 2 [7] = assay: Antiviral activity against Dengue virus 2 infected in human A549 cells assessed as level of E protein production up to 20 uM by ELISA in presence of 0.2 uM adenosine kinase inhibitor iodotubercidin; type: functional, organism-based
# In short: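 CFI assay in A549 cells with iodotubercidin at 0.2 μM and test compound up to 20 μM. Cells infected with DENV-2 at MOI 0.3 for 1 h with compound in the inoculum, then refed with compound-containing medium. Methanol fixation on day 2 p.i. E protein read by 4G2/HRP ELISA.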
# dengue virus type 2 [8] = assay: Antiviral activity against at 0.3 MOI of Dengue virus 2 infected in hamster BHK21 cells assessed as reduction in viral titer after 48 hrs postinfection; type: functional, organism-based; in short: as §2
# Blood [9] = assay: Drug uptake in rat blood assessed as mono-derivatives of compound level at 25 mg/kg, po by […]; type: ADME, organism-based; design: dose 25 mg/kg, route oral; settings: in vivo; in short: as §3
# dengue virus type 2 [10] = assay: Antiviral activity against Dengue virus 2 TSVO1 infected in alpha/beta interferon and INFgamma receptor deficient AG129 mouse assessed as […] at 150 mg/kg, po 12 hrs postinfection measured after 3 days of infection […]; type: functional, organism-based; design: dose 150 mg/kg
# dengue virus type 2 [11] = assay: Antiviral activity against at 1 MOI of Dengue virus 2 infected in hamster BHK21 cells assessed as decrease in viral NS3 protein expression at 3 uM after 24 hrs post-transfection by […]; type: functional, organism-based; settings: BHK-21, 1 M
# In short: (§4)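 Replicon-electroporated BHK-21 cells treated immediately with 1 or 3 μM compound, with 0.9% DMSO control. Cells lysed at 24 and 35 h p.t. NS3 detected by Western blot with in-house rabbit anti-NS3 (1:5,000). γ-Tubulin (1:1,000) served as reference, with HRP secondary antibodies (1:8,000).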
# dengue virus type 2 [12] = assay: Antiviral activity against at 1 MOI of Dengue virus 2 infected in hamster BHK21 cells assessed as decrease in viral RNA synthesis at 3 uM after 2 to 4 hrs post-transfection by luciferase reporter gene assay; type: functional, organism-based; settings: BHK-21, 1 M; in short: as §1
# dengue virus type 2 [13] = assay: Antiviral activity against Dengue virus 2 infected in human HEK293 cells assessed as level of viral titer after 48 hrs by luciferase reporter gene assay in presence of siRNA targeting deoxycytidine kinase; type: functional, organism-based
# dengue virus type 2 [14] = assay: Antiviral activity against Dengue virus 2 TSVO1 infected in alpha/beta interferon and INFgamma receptor deficient AG129 mouse assessed as decrease in viral load at 300 mg/kg, po 12 hrs postinfection […]; type: functional, organism-based; design: dose 300 mg/kg
# dengue virus type 2 [15] = assay: Antiviral activity against Dengue virus 2 infected in human HEK293 cells assessed as level of viral titer after 48 hrs by luciferase reporter gene assay in presence of siRNA targeting adenosine kinase; type: functional, organism-based; settings: HEK293, 48 h
# dengue virus type 2 [16] = assay: Antiviral activity against 3x10^7 PFU Dengue virus 2 D2S10 infected in alpha/beta interferon and INFgamma receptor deficient AG129 mouse assessed as protection against lethal virus challenge at 75 mg/kg, po treated 12 hrs postinfection by HPLC; type: functional, organism-based; design: dose 75 mg/kg
# In short: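 AG129 mice infected intravenously with 3 × 10^7 PFU of mouse-adapted DENV-2 strain D2S10. A single 75 mg/kg dose given at 12 h postinfection. Read-out was survival after the lethal challenge.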
# dengue virus type 2 [17] = assay: Antiviral activity against at 1 MOI of Dengue virus 2 infected in hamster BHK21 cells assessed as decrease in viral RNA synthesis at 1 uM after 35 hrs post-transfection by luciferase reporter gene assay; type: functional, organism-based; settings: BHK-21, 1 M; in short: as §1
# dengue virus type 2 [18] = assay: Selectivity ratio of EC50 for Dengue virus 2 infected in human HEK293 cells in presence of siRNA targeting adenosine kinase to EC50 for Dengue virus 2 infected in human HEK293 cells in absence of siRNA targeting adenosine kinase; type: functional
# In short: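 siRNA pools (10 pmol, four siRNAs against adenosine kinase or deoxycytidine kinase) reverse-transfected with RNAiMax into HEK-293 cells carrying a DENV-2 luciferase replicon (2 × 10^4/well). After 24 h at 37°C, graded compound concentrations were added. Renilla luciferase was read 3 days later. EC50s were compared with and without siRNA.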
# [19] = Cytotoxicity against human A549 cells assessed as intracellular ATP level by Celltiter-Glo luminescent assay; type: cell-based
# dengue virus type 2 [20] = assay: Antiviral activity against at 0.3 MOI Dengue virus 2 infected in human A549 cells assessed as level of E protein after 48 hrs by ELISA; type: functional, organism-based; settings: A549, 48 h
# In short: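 CFI assay: A549 cells (2 × 10^4/well) seeded and infected the next day with DENV-2 at MOI 0.3 for 1 h, compound added to the inoculum. Medium then replaced with fresh medium containing compound. Cells methanol-fixed on day 2 p.i. E protein detected by ELISA (mAb 4G2, HRP anti-mouse IgG). EC50 from nonlinear regression.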
# dengue virus type 2 [21] = assay: Antiviral activity against at 1 MOI of Dengue virus 2 infected in hamster BHK21 cells assessed as decrease in viral NS3 protein expression at 1 uM after 35 hrs post-transfection by […]; type: functional, organism-based; settings: BHK-21, 1 M; in short: as §4
# dengue virus type 2 [22] = assay: Antiviral activity against at 1 MOI of Dengue virus 2 infected in hamster BHK21 cells assessed as decrease in viral RNA synthesis at 1 uM after 24 hrs post-transfection by luciferase reporter gene assay; type: functional, organism-based; settings: BHK-21, 1 M; in short: as §1
# dengue virus type 2 [23] = assay: Antiviral activity against at 1 MOI of Dengue virus 2 infected in hamster BHK21 cells assessed as decrease in viral NS3 protein expression at 3 uM after 35 hrs post-transfection by […]; type: functional, organism-based; settings: BHK-21, 1 M; in short: as §4
# Plasma = assay: Drug uptake in rat plasma at 25 mg/kg, po by […]; type: ADME, organism-based; design: dose 25 mg/kg, route oral; settings: in vivo; in short: as §3
# dengue virus type 2 [24] = assay: Antiviral activity against at 1 MOI of Dengue virus 2 infected in hamster BHK21 cells assessed as decrease in viral RNA synthesis at 1 uM after 2 to 4 hrs post-transfection by luciferase reporter gene assay; type: functional, organism-based; settings: BHK-21, 1 M; in short: as §1
# Blood [25] = assay: Drug uptake in rat blood assessed as tri-derivatives of compound level at 25 mg/kg, po by […]; type: ADME, organism-based; design: dose 25 mg/kg, route oral; settings: in vivo; in short: as §3
# [26] = Cytotoxicity against hamster BHK21 cells assessed as intracellular ATP level upto 100 uM by Celltiter-Glo luminescent assay; type: cell-based, Mesocricetus auratus; settings: bhk-21
# In short: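 CC50 estimated from intracellular ATP by CellTiter-Glo luminescence. BHK-21 cells were tested up to 100 μM.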
# dengue virus type 2 [27] = assay: Antiviral activity against at 1 MOI of Dengue virus 2 infected in hamster BHK21 cells assessed as decrease in viral NS3 protein expression at 1 uM after 24 hrs post-transfection by […]; type: functional, organism-based; settings: BHK-21, 1 M; in short: as §4
compound,measurement,setting,value
C#C[C@@]1(O)[C@H](O)[C@@H](CO)O[C@H]1n1ccc2c(N)ncnc21,Activity,dengue virus type 2 [1],Active
same,Activity,dengue virus type 2 [2],Active
same,Activity,dengue virus type 2 [3],Active
same,Activity,dengue virus type 2 [4],Active
same,Activity,dengue virus type 2 [5],Active
same,Drug uptake,Blood [6],Active
same,Activity,dengue virus type 2 [7],inactive
same,Activity,"dengue virus type 2 [8]; BHK-21, 0.3 M",Dose-dependent effect
same,pEC50,"dengue virus type 2 [8]; BHK-21, 48 h",6.15
same,Drug uptake,Blood [9],Active
same,Activity,dengue virus type 2 [10],inactive
same,Activity,dengue virus type 2 [11],Active
same,Activity,dengue virus type 2 [12],inactive
same,Activity,dengue virus type 2 [13],Active
same,Activity,dengue virus type 2 [14],inactive
same,pEC50,dengue virus type 2 [15],5.04
same,Activity,dengue virus type 2 [16],Active
same,Activity,dengue virus type 2 [17],Active
same,Selectivity ratio,dengue virus type 2 [18],11
same,CC50,[19],> 100 µM
same,pEC50,dengue virus type 2 [20],6.15
same,Activity,dengue virus type 2 [21],Active
same,Activity,dengue virus type 2 [22],Active
same,Activity,dengue virus type 2 [23],Active
same,Drug uptake,Plasma,Active
same,Activity,dengue virus type 2 [24],inactive
same,Drug uptake,Blood [25],Active
same,Activity,[26],Non-toxic
same,Activity,dengue virus type 2 [27],Active
C#C[C@@]1(O)[C@H](O)[C@@H](CO)O[C@H]1n1cc(C(N)=O)c2c(N)ncnc21,CC50,[19],62 µM
same,pEC50,dengue virus type 2 [20],5.70
CC[C@@]1(O)[C@H](O)[C@@H](CO)O[C@H]1n1cnc2c(N)ncnc21,CC50,[19],> 100 µM
same,pEC50,dengue virus type 2 [20],< 4.00
C=C[C@@]1(O)[C@H](O)[C@@H](CO)O[C@H]1n1cnc2c(N)ncnc21,CC50,[19],> 59 µM
same,pEC50,dengue virus type 2 [20],< 4.30
CC#C[C@@]1(O)[C@H](O)[C@@H](CO)O[C@H]1n1cnc2c(N)ncnc21,CC50,[19],> 100 µM
same,pEC50,dengue virus type 2 [20],< 4.00
C#C[C@@]1(O)[C@H](O)[C@@H](CO)O[C@H]1n1cc(C#N)c2c(N)ncnc21,CC50,[19],> 100 µM
same,pEC50,dengue virus type 2 [20],5.51
C#C[C@@]1(O)[C@H](O)[C@@H](CO)O[C@H]1n1ccc(N)nc1=O [2'-ETHYNYL-D-CYTIDINE],CC50,[19],> 100 µM
same,pEC50,dengue virus type 2 [20],< 4.00
C#C[C@@]1(O)[C@H](O)[C@@H](CO)O[C@H]1n1cnc2c(=O)[nH]c(N)nc21,CC50,[19],> 100 µM
same,pEC50,dengue virus type 2 [20],< 4.00
C#C[C@@]1(O)[C@H](O)[C@@H](CO)O[C@H]1n1cnc2c(N)ncnc21,CC50,[19],40 µM
same,pEC50,dengue virus type 2 [20],5.85
C[C@@]1(O)[C@H](O)[C@@H](CO)O[C@H]1n1cnc2c(N)ncnc21,CC50,[19],> 50 µM
same,pEC50,dengue virus type 2 [20],5.95
C#C[C@@]1(O)[C@H](O)[C@@H](CO)O[C@H]1n1cc(F)c2c(N)ncnc21,CC50,[19],44 µM
same,pEC50,dengue virus type 2 [20],6.38

# From ChEMBL document CHEMBL1629694, “Inhibition of dengue virus RNA synthesis by an adenosine nucleoside” (Antimicrob Agents Chemother, 2010)
